Experimental data of several laboratories.
Compare with care: the assays were run in different laboratories.
Cell line: MCF7
Read-out: cell growth or viability

Structure (SMILES) | test | conditions | IC50
Fc1ccccc1Nc1nc(-c2ccncc2)nc2c1CNCC2 | MTT |  | > 100 µM
C/C(=N\C(=S)/N=C(\C)c1c(O)c2ccccc2oc1=O)c1c(O)c2ccccc2oc1=O | MTT | 48 h | 7.59 µM
CC(C)CNC(=S)N/N=C/c1cccc2cc3ccccc3nc12 | MTT | 48 h | > 50 µM
O=C1C(=Nc2ccccc2I)c2ccccc2N1Cc1ccc([N+](=O)[O-])cc1 | MTT | 48 h | 11.6 µM
C/C(=N\CCNCC/N=C(\C)c1c(O)c2ccccc2oc1=O)c1c(O)c2ccccc2oc1=O | MTT | 48 h | 11 µM
O=C1Nc2ccccc2/C1=N/N=C/c1cccc([N+](=O)[O-])c1 | MTT | 48 h | 22.8 µg/mL
O=[N+]([O-])c1cc(I)c(O)c(C=NNc2ccc(C(F)(F)F)cc2)c1 | MTT | 24 h | 8.56 µM
O=C1CS/C(=N\c2ccccc2O)N1c1nnc(-c2ccc(C(F)(F)F)cc2/N=C2\SCC(=O)N2c2ccccc2O)s1 | MTT |  | 32.4 µM
CCOC(=O)C(=CNc1ccc(Oc2ccccc2)cc1)C(=O)OCC | MTT |  | ≥ 200 µM
COc1cc(N=C2C(=O)N(Cc3ccccc3)c3ccccc32)cc(OC)c1 | MTT | 48 h | 0.56 µM
Fc1ccc2c(-c3ncc(-c4ccccc4)o3)nn(Cc3ccccc3)c2c1 |  | 48 h | 71 µM
Nc1ccn([C@@H]2O[C@H](CO)[C@@H](O)C2(F)F)c(=O)n1 | MTT | 48 h | 1.59 µg/mL
CC(=O)O[C@@H]1[C@@H](OC(C)=O)[C@H](OC(C)=O)CO[C@H]1n1cc(Cn2c(C(=O)/C=C/c3ccc(F)cc3)nc3ccccc32)nn1 | LDH | 48 h | 2.98 µM
COc1cccc2c1C(=O)c1c(O)c3c(c(O)c1C2=O)C[C@@](O)(C(=O)CO)C[C@@H]3O[C@H]1C[C@H](N)[C@H](O)[C@H](C)O1 | MTT | 24 h | 1.09 µM
CN(C)c1cccc(Nc2nc(-c3ccncc3)nc3c2CNCC3)c1 | MTT |  | 46.4 µM
O=C(NO)Nc1nc2c(Cl)cc(Cl)cc2c(=O)n1-c1ccc(Cl)cc1 | MTT | 48 h | > 200 µM
O=C(NCc1ccc(OC(F)(F)F)cc1)c1cn(Cc2ccc(F)cc2)c2ccc(Oc3ccccc3)cc2c1=O | MTT | 48 h | 79.6 µM
NS(=O)(=O)c1ccc(-n2nc(C(=O)NN=Cc3ccc(O)cc3)cc2-c2ccccc2)cc1 | fluorescence | 48 h | 16.9 µM
COc1cc(C=O)ccc1OC1=C(Cl)C(=O)c2ccccc2C1=O | MTT | 24 h | 41.5 µg/mL
O=C1CS/C(=N\c2ccc(F)cc2O)N1c1nnc(-c2ccc(C(F)(F)F)cc2/N=C2\SCC(=O)N2c2ccc(F)cc2O)s1 | MTT |  | 18.1 µM
C[C@H]1[C@H](C)CC[C@]2(C)CC[C@]3(C)C(=CC(=O)[C@@H]4[C@@]5(C)CC[C@@H](O)[C@](C)(C(=O)NCc6cn(-c7ccc(Br)cc7)nn6)[C@@H]5CC[C@]43C)[C@H]12 | MTT | 24 h | 75.1 µM
COc1cccc2c1C(=O)c1c(O)c3c(c(O)c1C2=O)C[C@@](O)(C(=O)CO)C[C@@H]3O[C@H]1C[C@H](N)[C@H](O)[C@H](C)O1 | MTT | 48 h | 8.87 µM
O=C1C(=Nc2ccc(Cl)cc2Br)c2ccccc2N1Cc1ccc([N+](=O)[O-])cc1 | MTT | 48 h | 2.33 µM
COc1cccc2c1C(=O)c1c(O)c3c(c(O)c1C2=O)C[C@@](O)(C(=O)CO)C[C@@H]3O[C@H]1C[C@H](N)[C@H](O)[C@H](C)O1 | MTT |  | 34.3 µM
COc1ccc(N(Cc2csc(-c3ccc(C)cc3)n2)C(=O)CCCCCC(=O)NO)cc1 | MTT | 72 h | 3.31 µM
C[C@H]1[C@H](C)CC[C@]2(C)CC[C@]3(C)C(=CC(=O)[C@@H]4[C@@]5(C)CC[C@@H](O)[C@](C)(C(=O)NCc6cn(-c7cccc(C(F)(F)F)c7)nn6)[C@@H]5CC[C@]43C)[C@H]12 | MTT | 24 h | 73.2 µM

Structure (SMILES) | test | conditions | IC50
CC(=O)O[C@H]1C(=O)[C@@]2(C)[C@H]([C@H](OC(=O)c3ccccc3)[C@]3(O)C[C@H](OC(=O)[C@H](O)[C@@H](NC(=O)c4ccccc4)c4ccccc4)C(C)=C1C3(C)C)[C@]1(OC(C)=O)CO[C@@H]1C[C@@H]2O | MTT | 48 h | > 100 µM
COc1ccc(NC(=S)N/N=C/c2cccc3cc4ccccc4nc23)cc1 | MTT | 48 h | > 50 µM
NS(=O)(=O)c1ccc(-n2nc(-c3nnc(S)o3)cc2-c2ccccc2)cc1 | fluorescence | 48 h | 35.4 µM
O=[N+]([O-])c1cc(I)c(O)c(C=NNc2ccccc2)c1 | MTT | 24 h | 7.76 µM
FC(F)(F)c1ccc(-c2nnc(-c3nn(Cc4ccc(Cl)cc4Cl)c4ccccc34)o2)cc1 |  | 48 h | 71.1 µM
CCOC(=O)c1c(C)nc2ccc(-c3ccc(F)cc3F)cc2c1O | MTT | 48 h | 27 µM
C#Cc1cccc(Nc2ncnc3cc(OCCOC)c(OCCOC)cc23)c1 | MTT | 48 h | > 20 µM
C[C@H]1[C@H](C)CC[C@]2(C(=O)O)CC[C@]3(C)C(=CC[C@@H]4[C@@]5(C)CC[C@H](O)C(C)(C)[C@@H]5CC[C@]43C)[C@H]12 | thymidine uptake | 24 h | 25.7 µM
CCOC(=O)c1c(C)nc2ccc(-c3ccc(F)cc3)cc2c1O | MTT | 48 h | 11 µM
O=C1Nc2ccccc2C1=Nc1ccc(Cl)cc1 | MTT | 48 h | 72.3 µM
CC(C)c1ccc(/C=C2\N=C(SCC(=O)O)N(c3ccccc3)C2=O)cc1 | MTT |  | 49.2 µg/mL
CC(C)c1cccc(C(C)C)c1N=C1C(=O)N(Cc2ccc(Br)cc2)c2ccccc21 | MTT | 48 h | 52.6 µM
CC(=O)O[C@H]1C(=O)[C@@]2(C)[C@H]([C@H](OC(=O)c3ccccc3)[C@]3(O)C[C@H](OC(=O)[C@H](O)[C@@H](NC(=O)c4ccccc4)c4ccccc4)C(C)=C1C3(C)C)[C@]1(OC(C)=O)CO[C@@H]1C[C@@H]2O |  |  | 0.00751 µM
O=C(C=Cc1ccc(OCCOc2ccc(C=CC(=O)c3cccs3)cc2)cc1)c1cccs1 | MTT | 48 h | 11.5 µM
CC1=CC(=O)C(C(C)C)=CC1=O | SRB | 48 h | 9.8 µM
NNc1nc2c(Cl)cc(Cl)cc2c(=O)n1-c1ccccc1 | MTT | 48 h | > 200 µM
O=[N+]([O-])c1ccc(O)c(C=NNc2ccc(Br)cc2)c1 | MTT | 24 h | 8.67 µM
Cc1ccc(CN2C(=O)C(=Nc3cccc(Cl)c3)c3ccccc32)cc1 | MTT | 48 h | 2.26 µM
O=C(NO)Nc1nc2ccc(Br)cc2c(=O)n1-c1ccccc1 | MTT | 48 h | 29.6 µM
c1ccc(-c2noc(-c3nn(Cc4ccncc4)c4ccccc34)n2)cc1 |  | 48 h | 18.7 µM
O=C1CS/C(=N\c2cc(C(F)(F)F)ccc2-c2nnc(N3C(=O)CS/C3=N\c3ccc(F)cc3)s2)N1c1ccc(F)cc1 | MTT |  | 22.5 µM
O=C1C(=Nc2ccccc2Br)c2ccccc2N1Cc1ccccc1 | MTT | 48 h | 2.16 µM
c1ccc(Cn2nc(-c3nc(-c4ccccc4)n[nH]3)c3ccccc32)cc1 |  | 48 h | 97.4 µM
CCc1ccc(N=C2C(=O)Nc3ccccc32)cc1 | MTT | 48 h | 51.7 µM
CCOC(=O)c1c(C)nc2ccc(-c3ccc(OCc4ccccc4)c(F)c3)cc2c1O | MTT | 48 h | 5 µM
C#Cc1cccc(Nc2ncnc3cc(OCCOC)c(OCCOC)cc23)c1 | LDH | 48 h | 1.05 µM
